Screens deposited in PubChem BioAssay by several laboratories.
SR-BI DiI-HDL act = activators of SR-BI mediated DiI-HDL uptake, primary screen, ldlA[mSR-BI] CHO cells, DiI fluorescence | 320,000 compounds, 0.096% hits | 3 h; 100 = double the neutral-control signal | AID 504775, 2011 | activation, % at 12.5 µM;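 active means mean replicate activation of at least 60% and every replicate at or above 60%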;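 further: 0% = median plate neutral-control signal and 100% = twice that signal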
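System: CHO ldlA[mSR-BI] cells / Medium: HEPES-buffered (25 mM, pH 7.4) F12 plus 0.5% BSA / Probe or stimulus: labelled HDL, 10 µg/mL / Doses: single compound concentration, delivered by pin transfer / Schedule: 3 h, 37 °C / Measured by: DiI fluorescence, bottom read / Measure: cell-associated DiI fluorescence as measure of HDL uptake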
Kir21 block = inhibitors of mouse Kir2.1 inward-rectifier potassium channel | Inward rectifier potassium channel 2 (Mus musculus), P35561 | HEK293-Kir2.1, FluxOR thallium flux fluorescence; stronger effect = lower value | B-score at 10 µM | 310,000 compounds, 0.85% hits | AID 1672, 2009;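 active means fluorescence ratio B-score at or below minus 3 SD of library scores, with starting-brightness B-score within 2 SD, cut at about -4.2 in these data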;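 further: channel flux triggered by added potassium and thallium sulfate stimulus; B-score of peak minus minimum fluorescence over baseline after thallium stimulus; more negative B-score means stronger Kir2.1 block with less thallium influx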
FID counter = compounds displacing fluorescent DNA intercalator, primary screen, artefact control for HCV NS3 helicase inhibitor project, biochemical, FID fluorescence; DNA fluorescent intercalator displacement; inhibition, % at 7.9 µM; 290,000 compounds, 0.17% hits; AID 1845, 2009; in the data active means inhibition above about 37%;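 further: 0% = vehicle and 100% = reference compound; higher means more ethidium bromide displaced from hairpin DNA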
SR-BI DiI inh = inhibitors of SR-BI mediated HDL lipid uptake, primary screen, ldlA[mSR-BI] cells, fluorescence, single point; 320,000 compounds, 0.96% hits; Scavenger receptor class B member 1 (Mus musculus), Q61009; AID 488896, 2010; ldlA[mSR-BI] CHO cells, DiI-HDL uptake fluorescence, 3 h; inhibition, % at 12.5 µM;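 active means mean replicate inhibition of at least 70% and a set share of replicates each scoring 70 or more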;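 further: 0% = median of neutral control wells and 100% = median of positive control wells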
ANO1 activ = TMEM16A chloride channel activators or potentiators, primary screen, cell-based, HTS | AID 623877, 2012 | B-score at 10 µM | HEK293 TMEM16A/YFP-H148Q/I152L, iodide quench fluorescence; stronger effect = lower value | Anoctamin-1 (Mus musculus), Q8BHY3 | 340,000 compounds, 0.3% hits;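 active means fluorescence-ratio B-score plate-corrected deviation score at least 3 library SD below zero, with starting fluorescence score within 5 deviations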;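 further: channel opened by trigger with iodide after compound preincubation; score built on the fluorescence ratio of max minus min over baseline; more negative score means more quench and so TMEM16A activation or potentiation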
TMEM16A inh = TMEM16A chloride channel inhibitors, primary screen, cell-based, HTS; 310,000 compounds, 1.2% hits; AID 588511, 2011; HEK293 TMEM16A/YFP iodide influx fluorescence, ionomycin; normalized B-score (activity score, 25-100; higher = stronger inhibition) at 10 µM; Anoctamin-1 (Mus musculus), Q8BHY3;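 active means ratio plate-corrected score three or more library SD toward inhibition, starting fluorescence score within five deviations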;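 further: score derived from kinetic fluorescence span divided by baseline fluorescence per well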
Numbers without * were called inactive. In the library only some 3% were active in any assay of this set; here they are far more common.

For N#Cc1ccsc1NC(=O)CN(Cc1ccccc1)Cc1ccccc1 the results were Kir21 block -4.8*, FID counter -12, ANO1 activ inactive and TMEM16A inh inactive.
Screening COC(=O)C1=C(C(=O)OC)[C@@H]2N(C)c3ccccc3[C@@]23C[C@@H](CO)N(C(=O)C2CCC2)C3=N1 returned SR-BI DiI-HDL act -7, Kir21 block -0.26, SR-BI DiI inh 7, ANO1 activ inactive and TMEM16A inh inactive.
For O=C(/C=C/c1cccc(Br)c1)NC1CCN(Cc2ccccc2)CC1 the results were Kir21 block -5.8*, FID counter 13, ANO1 activ inactive and TMEM16A inh inactive.
`COc1ccc2[nH]c(N=Nc3ccccc3C)c(O)c2c1` gave SR-BI DiI-HDL act 0, Kir21 block -0.17, FID counter 1, SR-BI DiI inh 0, ANO1 activ inactive and TMEM16A inh inactive.
For O=C(NC(=S)Nc1ccc(-c2ccc(CO)o2)cc1)c1cccs1 the results were SR-BI DiI-HDL act -7, Kir21 block -0.46, FID counter -19, SR-BI DiI inh 7, ANO1 activ inactive and TMEM16A inh 100*.
For Cc1ccc(C(=O)NCC(C)NC(=O)c2ccc(C)c(C)c2)cc1C (configuration not stated) the results were SR-BI DiI-HDL act -15, Kir21 block 1.7, SR-BI DiI inh 15, ANO1 activ inactive and TMEM16A inh inactive.
COc1ccc(CNCC(O)(c2ccccc2)c2ccc(F)cc2)cc1 (configuration not stated) was read as SR-BI DiI-HDL act -6, Kir21 block -7*, FID counter 4, SR-BI DiI inh 6, ANO1 activ inactive and TMEM16A inh inactive.
Screening O=C(NNC(=S)NC(=O)c1sc2ccccc2c1Cl)c1ccc(Cl)cc1 returned SR-BI DiI-HDL act -18, Kir21 block 0.21, FID counter -10, SR-BI DiI inh 18, ANO1 activ -9.3* and TMEM16A inh 100*.
For Cc1ccc(Nc2nnc(-c3ccc(N4CCOCC4)c([N+](=O)[O-])c3)c3ccccc23)cc1 the results were SR-BI DiI-HDL act -69, Kir21 block -0.05, FID counter -1, SR-BI DiI inh 69, ANO1 activ inactive and TMEM16A inh inactive.
Screening COc1ccccc1CNC(=O)COc1ccc(C)cc1 returned SR-BI DiI-HDL act 718*, Kir21 block -0.23, FID counter -17, SR-BI DiI inh inactive, ANO1 activ inactive and TMEM16A inh inactive.
For CCOC(=O)c1sc(N2C(=O)C(O)=C(C(=O)c3ccco3)C2c2cccc([N+](=O)[O-])c2)nc1C (configuration not stated) the results were SR-BI DiI-HDL act -4, Kir21 block 1.4, FID counter 4, SR-BI DiI inh 4, ANO1 activ inactive and TMEM16A inh inactive.
O=S(=O)(c1ccccc1F)N1CCC(c2nc3ccccc3[nH]2)CC1 was read as SR-BI DiI-HDL act 8, Kir21 block -0.01, FID counter 0, SR-BI DiI inh -8, ANO1 activ inactive and TMEM16A inh inactive.
Screening Cc1ccnc(NC(=O)c2cccc(NC(=O)CC3SC(N4CCCCC4)=NC3=O)c2)c1 (configuration not stated) returned SR-BI DiI-HDL act -53, SR-BI DiI inh 53 and ANO1 activ -38*.
Cc1sc2ncnc(N/N=C/c3ccccc3O)c2c1C was read as SR-BI DiI-HDL act -116, Kir21 block -1.4, FID counter -7, SR-BI DiI inh 116*, ANO1 activ inactive and TMEM16A inh inactive.
For C=CCn1c(Cc2cccs2)nnc1SC/C=C/c1ccccc1 the results were SR-BI DiI-HDL act 18, Kir21 block -15*, FID counter -32, SR-BI DiI inh -18, ANO1 activ inactive and TMEM16A inh inactive.
For Cc1cc2cc(C)c(SCC(=O)NCc3ccco3)nc2cc1C the results were SR-BI DiI-HDL act 10, Kir21 block -1.9, FID counter -12, SR-BI DiI inh -10, ANO1 activ inactive and TMEM16A inh inactive.
For COc1ccc(C(=O)Nc2cccc(/C(C)=N/NC(=O)c3ccc([N+](=O)[O-])c(C)c3)c2)cc1OC the results were SR-BI DiI-HDL act -86, Kir21 block 0.18, FID counter -9, SR-BI DiI inh 86*, ANO1 activ inactive and TMEM16A inh inactive.
For COn1c(-c2ccccc2)nc2c1CCc1c-2no[n+]1[O-] the results were SR-BI DiI-HDL act 5, Kir21 block 1.9, FID counter -2, SR-BI DiI inh -5, ANO1 activ inactive and TMEM16A inh inactive.
Screening COc1ccccc1NC(=O)Cc1coc2cc(C)ccc12 returned SR-BI DiI-HDL act -14, Kir21 block -3.5, FID counter -15, SR-BI DiI inh 14, ANO1 activ inactive and TMEM16A inh inactive.
For O=[N+]([O-])c1ccc(NC2CCN(Cc3ccccc3)CC2)c([N+](=O)[O-])c1 the results were SR-BI DiI-HDL act 6, Kir21 block -0.19, FID counter 18, SR-BI DiI inh -6, ANO1 activ inactive and TMEM16A inh inactive.
`CCn1c(SCC(=O)NC2CCS(=O)(=O)C2)nnc1-c1ccccc1` (configuration not stated) gave SR-BI DiI-HDL act 21, Kir21 block 1.4, FID counter 1, SR-BI DiI inh -21, ANO1 activ inactive and TMEM16A inh inactive.
CCc1ccc(NC(=O)CSc2nc3n[nH]c(C)c3c(=N)n2-c2cccc(OC)c2)cc1 was read as SR-BI DiI-HDL act 123*, Kir21 block 0.39, FID counter -10, SR-BI DiI inh -123, ANO1 activ inactive and TMEM16A inh inactive.
CCOC(=O)c1ccc(-c2c(C)cc3oc(=O)cc(-c4ccccc4)c3c2C)cc1 was read as SR-BI DiI-HDL act -73, SR-BI DiI inh 73* and ANO1 activ inactive.
Cc1c(NC(=O)COC(=O)c2cc(-c3ccc(-c4ccccc4)cc3)nc3ccccc23)c(=O)n(-c2ccccc2)n1C was read as SR-BI DiI-HDL act -51, Kir21 block -1.7, FID counter -3, SR-BI DiI inh 51, ANO1 activ inactive and TMEM16A inh inactive.
`COc1cc(/C=N/n2c(-c3ccc4c(c3)NC(=O)CO4)csc2=Nc2cccc(C)c2)ccc1O` gave SR-BI DiI-HDL act -83, Kir21 block -1.8, FID counter -17, SR-BI DiI inh 83*, ANO1 activ inactive and TMEM16A inh inactive.
Screening CCCS(=O)(=O)N1CCC(C(=O)N2CCOCC2)CC1 returned SR-BI DiI-HDL act 68*, Kir21 block 0.05, FID counter 5, SR-BI DiI inh -68, ANO1 activ inactive and TMEM16A inh inactive.
Screening CCCCN1CC(COCc2ccccc2)Oc2cccc(Oc3ccc(C)cc3)c2S1(=O)=O (configuration not stated) returned SR-BI DiI-HDL act -8 and SR-BI DiI inh 8.
